Reference: publication PMC12334608 (Nature Communications, 2025)
Substitutions are numbered along the chain they refer to. Names may count otherwise. Where two headings read alike, the source gives them in different places.

What was measured:
ACOX-1.1 [1] = molecular target: T1, ACOX-1.1 (Caenorhabditis elegans, UniProt O62140); assay: Enzyme-coupled kinetic assay, wild-type ACOX-1.1 as purified; format: biochemical, C. elegans; settings: for rescue of the time-dependent decrease in enzymatic activity: incubation with FAD plus nucleotide, compared with ATP
T1 sequence (O62140 1-674): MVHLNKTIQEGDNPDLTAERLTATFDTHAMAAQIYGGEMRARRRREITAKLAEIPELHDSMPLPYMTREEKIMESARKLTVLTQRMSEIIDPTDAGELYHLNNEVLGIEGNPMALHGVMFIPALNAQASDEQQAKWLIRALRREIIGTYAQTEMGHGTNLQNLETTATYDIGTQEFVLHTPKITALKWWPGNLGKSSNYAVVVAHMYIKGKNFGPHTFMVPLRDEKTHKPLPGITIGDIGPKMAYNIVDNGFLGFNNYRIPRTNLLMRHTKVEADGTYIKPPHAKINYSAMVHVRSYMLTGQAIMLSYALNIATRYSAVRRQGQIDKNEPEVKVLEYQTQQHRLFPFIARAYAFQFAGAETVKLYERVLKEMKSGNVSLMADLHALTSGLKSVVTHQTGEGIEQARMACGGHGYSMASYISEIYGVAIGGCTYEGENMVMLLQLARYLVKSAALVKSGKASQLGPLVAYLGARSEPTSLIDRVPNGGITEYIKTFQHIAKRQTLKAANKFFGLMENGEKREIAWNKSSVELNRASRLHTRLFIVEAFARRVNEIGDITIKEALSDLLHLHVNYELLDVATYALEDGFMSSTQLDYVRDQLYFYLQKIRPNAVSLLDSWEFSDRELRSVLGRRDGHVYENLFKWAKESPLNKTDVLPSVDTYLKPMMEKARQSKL

ACOX-1.1 [2] = molecular target: T1, ACOX-1.1; assay: FAD koff rate by fluorescence polarization; format: binding, C. elegans; settings: read-out: koff of FAD
How it was run: (§1)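 FAD-bound, non-dialyzed enzyme at 5 μM was run in triplicate. FAD fluorescence anisotropy was recorded in polarization mode on a plate reader over 1 h, with 5 μM FAD alone as the gain/focus control. koff was obtained by fitting to a dissociation kinetics equation. Preparations were 46% (wild type) and 66% (E434A) FAD-bound per dimer.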

ACOX-1.1(E434A) = assay: FAD koff rate by fluorescence polarization; format: binding, C. elegans
How it was run: as §1

apo ACOX-1.1 [3] = molecular target: T2, apo ACOX-1.1 (Caenorhabditis elegans, UniProt O62140); assay: Enzyme-coupled kinetic assay, wild-type apo ACOX-1.1; format: biochemical, C. elegans
T2 sequence (O62140 1-674): T1 sequence (O62140 1-674)

ACOX-1.1(R343A) = molecular target: T3, ACOX-1.1(R343A) (Caenorhabditis elegans, UniProt O62140, R343A); assay: Enzyme-coupled kinetic assay, ACOX-1.1; format: biochemical, C. elegans
T3 sequence (O62140 1-674 R343A): T1 sequence (O62140 1-674) with R343A

ACOX-1.1(R343Q) = molecular target: T4, ACOX-1.1(R343Q) (Caenorhabditis elegans, UniProt O62140, R343Q); assay: Enzyme-coupled kinetic assay, ACOX-1.1; format: biochemical, C. elegans
T4 sequence (O62140 1-674 R343Q): T1 sequence (O62140 1-674) with R343Q

apo ACOX-1.1 [4] = molecular target: T2, apo ACOX-1.1; assay: FAD and ATP dissociation constants by fluorescence polarization; format: binding, C. elegans
SEC = molecular target: the molecule itself; assay: SEC

Nc1ncnc2c1ncn2[C@@H]1O[C@H](COP(=O)(O)OP(=O)(O)O)[C@@H](O)[C@H]1O [ADP]
rescue of the time-dependent decrease in enzymatic activity (ACOX-1.1 [1]): None of these nucleotides are able to rescue the time-dependent decrease in enzymatic activity as well as ATP

Nc1ncnc2c1ncn2[C@@H]1O[C@H](COP(=O)(O)O)[C@@H](O)[C@H]1O [AMP]
rescue of the time-dependent decrease in enzymatic activity (ACOX-1.1 [1]): None of these nucleotides are able to rescue the time-dependent decrease in enzymatic activity as well as ATP

Cc1cc2nc3c(=O)[nH]c(=O)nc-3n(C[C@H](O)[C@H](O)[C@H](O)COP(=O)(O)OP(=O)(O)OC[C@H]3O[C@@H](n4cnc5c(N)ncnc54)[C@H](O)[C@@H]3O)c2cc1C [FAD]
koff (ACOX-1.1 [2]): 0.000536 s⁻¹
time in which about half of the bound FAD is lost (ACOX-1.1(E434A); ACOX-1.1(E434A)): about half of the bound FAD is lost in an hour
koff of FAD (ACOX-1.1(E434A); catalytic mutant ACOX-1.1(E434A), 5 μM): 0.0002 s⁻¹
EC50 (apo ACOX-1.1 [3]; EC50 for FAD (high-affinity site), 350 μM ATP, 95% CI: 358–476 nM): 0.385 µM
EC50 (apo ACOX-1.1 [3]; lower EC50 for FAD, absence of ATP, 95% CI: 6.1–27.5 μM): 13 µM
EC50 (apo ACOX-1.1 [3]; read-out: EC50 for FAD (low-affinity site), estimated, 350 μM ATP, 95% CI: 74–203 μM): 177 µM
EC50 (ACOX-1.1(R343A)): > 1000 µM
EC50 (ACOX-1.1(R343Q)): > 1000 µM
FAD needed to obtain a similar amount of rescue with FAD alone (ACOX-1.1 [1]; no ATP): at least 100 μM
Kd (apo ACOX-1.1 [4]; KD of ACOX-1.1 for FAD, in the presence of ATP (350 μM)): ~0.45 µM
KD of ACOX-1.1 for FAD (apo ACOX-1.1 [4]; in the absence of ATP): could not be measured because it is too high

Nc1nc2c(ncn2[C@@H]2O[C@H](COP(=O)(O)OP(=O)(O)OP(=O)(O)O)[C@@H](O)[C@H]2O)c(=O)[nH]1 [GTP]
rescue of the time-dependent decrease in enzymatic activity (ACOX-1.1 [1]): None of these nucleotides are able to rescue the time-dependent decrease in enzymatic activity as well as ATP

Nc1ncnc2c1ncn2[C@H]1C[C@H](O)[C@@H](COP(=O)(O)OP(=O)(O)OP(=O)(O)O)O1 [deoxy-ATP]
rescue of the time-dependent decrease in enzymatic activity (ACOX-1.1 [1]): None of these nucleotides are able to rescue the time-dependent decrease in enzymatic activity as well as ATP

B1: ACOX-1.1(H396G) (enzyme, C. elegans, UniProt O62140 1-674, looked up)
chain: T1 sequence (O62140 1-674) with H396G
stoichiometry N (SEC): 2

B2: ACOX-1.1(R536E) (enzyme, C. elegans, UniProt O62140 1-674, looked up)
chain: T1 sequence (O62140 1-674) with R536E
stoichiometry N (SEC): 2
